Experimental data published in ChEMBL document CHEMBL4373648, “Anti-biofilm activity of quinazoline derivatives against Mycobacterium smegmatis” (Medchemcomm, 2019).
pIC50: −log10 of the molar value.

Columns and labels:
[1] = test system: Mycolicibacterium smegmatis; experiment: Antibiofilm activity against Mycobacterium smegmatis str. MC2 155 ATCC 700084 after 48 hrs by crystal violet staining based […] assay; assay type: functional, organism-based; settings: MC2 155 ATCC 700084, 48 h
How it was run: (§1)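 IC50 is the concentration giving 50% inhibition of biofilm formation relative to an untreated control.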

[2] = test system: Mycolicibacterium smegmatis; experiment: Antibiofilm activity against Mycobacterium smegmatis str. MC2 155 ATCC 700084 after 48 hrs by crystal violet staining based spectrophotometric assay; assay type: functional, organism-based; settings: MC2 155 ATCC 700084, 48 h; how it was run: as §1
[3] = test system: Mycolicibacterium smegmatis; experiment: Toxicity against Mycobacterium smegmatis str. MC2 155 ATCC 700084 at 60 uM assessed as planktonic growth inhibition incubated for 4 to 48 hrs followed by replating on 7H10 plates and measured after 48 hrs by time kill curve assay; assay type: organism-based; settings: in vivo
How it was run: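 Planktonic growth curves of bacteria grown with compound at 60 μM were compared with curves from untreated cultures.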

[4] = Hemolytic activity in sheep RBC at 500 uM incubated for 1 hr under shaking condition by UV-spectrophotometry relative to 1% Triton-X; assay type: ADME, cell-based, Ovis aries, Erythrocyte; settings: sheep red blood cells (erythrocytes), read-out: Activity
How it was run: (§2)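 Red blood cells were exposed to compound, and hemolysis was expressed as percent lysis relative to 1% Triton-X. The assay served as an antibiotic toxicity screen, and 500 μM was the highest concentration tested.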

[5] = Hemolytic activity in sheep RBC at 200 uM incubated for 1 hr under shaking condition by UV-spectrophotometry relative to 1% Triton-X; assay type: ADME, cell-based, Ovis aries, Erythrocyte; settings: sheep red blood cells (erythrocytes), read-out: Activity; how it was run: as §2
[6] = Hemolytic index, ratio of compound concentration causing hemolysis in sheep RBC to IC50 for antibiofilm activity against Mycobacterium smegmatis str. MC2 155 ATCC 700084
How it was run: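 Red blood cells were exposed to compound at up to 500 μM, including 200 μM. Lysis was quantified relative to 1% Triton-X. The index was calculated as the hemolysis-causing concentration divided by the biofilm-inhibition IC50.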

Compound	pIC50 [1]	other results
Nc1ncc2cc(NC(=O)C(Cl)(Cl)Cl)ccc2n1	4.30	
CCCCCCS(=O)(=O)Nc1ccc2nc(N)ncc2c1	< 4.00	
CCCC(=O)Nc1ccc2nc(N)ncc2c1	4.43	
Nc1ncc2cc(NS(=O)(=O)c3cccs3)ccc2n1	< 4.00	
CCCCCCC(CCCCCC)NC(=O)CCCc1c[nH]c(N)n1		pIC50 [2]: 5.28
CCCCCCCC(=O)Nc1ccc2nc(N)ncc2c1	< 4.00	
CCCCCc1ccc(C(=O)Nc2ccc3nc(N)ncc3c2)cc1	4.41	
Nc1ncc2cc(NC(=O)c3ccc(F)cc3)ccc2n1	< 3.70	
CS(=O)(=O)Nc1ccc2nc(N)ncc2c1	< 4.00	
CCC(=O)Nc1ccc2nc(N)ncc2c1	4.38	
CCc1ccc(C(=O)Nc2ccc3nc(N)ncc3c2)cc1	4.74	
Cc1ccc(C(=O)Nc2ccc3nc(N)ncc3c2)cc1	4.72	
CCCCC(=O)Nc1ccc2nc(N)ncc2c1	4.59	
CCCS(=O)(=O)Nc1ccc2nc(N)ncc2c1	4.44	
Nc1ncc2cc(NC(=O)c3ccccc3)ccc2n1	4.47	
Nc1ncc2cc(NC(=O)c3ccc(I)cc3)ccc2n1	< 3.70	

Compound	pIC50 [1]	other results
Nc1ncc2cc(NC(=O)CCl)ccc2n1	4.37	
CCCCCCCCC(=O)Nc1ccc2nc(N)ncc2c1	< 4.00	
CCS(=O)(=O)Nc1ccc2nc(N)ncc2c1	4.47	
CCCCCCC(=O)Nc1ccc2nc(N)ncc2c1	4.31	
CCCCS(=O)(=O)Nc1ccc2nc(N)ncc2c1	4.22	
CCCCCC(=O)Nc1ccc2nc(N)ncc2c1	4.64	
Nc1ncc2cc(NC(=O)c3cc(Cl)cc(Cl)c3)ccc2n1	4.38	
CCCc1ccc(C(=O)Nc2ccc3nc(N)ncc3c2)cc1.Cl	4.80	Activity [3]: Non-Toxic; hemolysis at 1 h, 500 µM [4]: 25%; hemolysis at 1 h, 200 µM [5]: 14%; HI [6]: > 33
Cl.Nc1ncc2cc(NC(=O)c3ccc(Cl)cc3)ccc2n1	4.82	Activity [3]: Non-Toxic; hemolysis at 1 h, 500 µM [4]: 24%; hemolysis at 1 h, 200 µM [5]: 4%; HI [6]: > 33
Nc1ncc2cc(NC(=O)c3ccc(Br)cc3)ccc2n1	4.36	
CCCCCCCc1ccc(C(=O)Nc2ccc3nc(N)ncc3c2)cc1	< 4.00	hemolysis at 1 h, 500 µM [4]: 57%; hemolysis at 1 h, 200 µM [5]: 31%
CCCCCCc1ccc(C(=O)Nc2ccc3nc(N)ncc3c2)cc1	4.19	
CC(=O)Nc1ccc2nc(N)ncc2c1	4.27	
Nc1ncc2cc(NC(=O)c3cc(F)cc(F)c3)ccc2n1	4.34	
CCCCc1ccc(C(=O)Nc2ccc3nc(N)ncc3c2)cc1	4.41	
